From ChEMBL document CHEMBL1150958, “Growth-inhibitory activities of benzofuran and chromene derivatives toward Tenebrio molitor” (1998)

Tests used:
[1] = test system: Tenebrio molitor; assay: Growth inhibition of last instar larvae of Tenebrio molitor assessed as successful pupation at 120 ug/larvae, applied topically measured every 24 hrs for 30 days; assay type: functional; parameters: scale not given: the % may be the effect or the level left
Summary of the method: (§1)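 Last-instar T. molitor larvae (113–160 mg, from a stock culture kept on wheat bran) were dosed once, topically on the ventral abdominal segments by microsyringe, with 2 µL acetone solution (120 µg compound per larva). Solvent-only controls were included. Larvae were unfed. Pupation and pupal-stage length were scored every 24 h to day 30. n = 60, mean (SE). Pupation was analysed by χ² test and pupal duration by Dunnett test.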

[2] = test system: Tenebrio molitor; assay: Growth inhibition of last instar larvae of Tenebrio molitor assessed as duration of pupal stage at 120 ug/larvae, applied topically measured every 24 hrs for 30 days; assay type: functional; summary of the method: as §1

`C=C(COC(C)=O)[C@@H]1Cc2cc(C(C)=O)ccc2O1` was tested, and the Activity [1] was 75% and the Activity [2] was 9.8 days.

`C=C(COC(C)=O)[C@@H]1Cc2cc(C(C)=O)c(O)cc2O1` was tested, and the Activity [1] was 73.3% and the Activity [2] was 11.2 days.

`C=C(CO)[C@@H]1Cc2cc(C(C)=O)c(O)cc2O1` showed an Activity [1] of 73% and an Activity [2] of 11.6 days.

Molecule `C=C(COC(=O)/C=C/c1ccc(O)cc1)[C@@H]1Cc2cc(C(C)=O)ccc2O1` has an Activity [1] of 26% and an Activity [2] of 10.5 days.

`CC(C)CCc1cc(CCC(=O)O)ccc1O` showed an Activity [1] of 50% and an Activity [2] of 10.2 days.

Molecule `COC(=O)/C=C/c1ccc2c(c1)CCC(C)(C)O2` has an Activity [1] of 87% and an Activity [2] of 7 days.

`CC(=O)c1ccc2c(c1)C(=O)CC(C)(C)O2` was tested, and the Activity [1] was 87% and the Activity [2] was 12.1 days.

With `CC(=O)c1ccc(O)c(C(=O)C=C(C)C)c1` the Activity [1] was 75% and the Activity [2] was 11.4 days.

With `C=C(CO)[C@@H]1Cc2cc(C(C)=O)ccc2O1` [BITALIN A] the Activity [1] was 75% and the Activity [2] was 8.6 days.

`O=C(O)/C=C/c1ccccc1` [CINNAMIC ACID] was tested, and the Activity [1] was 92% and the Activity [2] was 8.7 days.

In the case of `O=C(O)/C=C/c1ccc(O)cc1` [COUMARIC ACID], the Activity [1] is reported as 87% and the Activity [2] is reported as 10 days.

In the case of `CC(=O)c1cc2c(cc1O)OC(C)(C)C=C2` [DEMETHYLENCECALIN], the Activity [1] is reported as 66.6% and the Activity [2] is reported as 11.5 days.

For `CC(C)=CCc1cc(/C=C/C(=O)O)ccc1O` [DRUPANIN], the Activity [1] was 63% and the Activity [2] was 13 days.

`C=C(C)c1cc2cc(C(C)=O)c(O)cc2o1` [EUPARIN] gave an Activity [1] of 83% and an Activity [2] of 10.5 days.
